Lung fibro prol = antiproliferative effect on LL 47 fibroblasts – human, LL 47 cells, CellTiter-Glo luminescence, primary screen; LL 47 human lung fibroblast viability, ATP luminescence; hits give low values; viability, % at 10 µM; 1.1% of 85,000 active; AID 719, 2007;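 active means viability at or below 50% in the single dose screen; inactive means viability above 50%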;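 further: compound exposure lasted 72 h before the ATP readout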
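Test system: LL 47 human lung fibroblasts; Quantity: 1,150 cells/well; Buffer or medium: IMEM plus 15% FBS; Dosing: tenfold compound dosing solution, DMSO at 0.1%; Timing: overnight cell rest, 72 h compound treatment at 37 °C; Detection: ATP-based CellTiter-Glo luminescent readout; Read-out basis: viability percentage against median untreated-cell control; Controls: cell-only wells, no compound.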
bCat KO growth = primary screen for growth suppressors in beta-catenin knockout HCT116 cells (colon tumor, human). viability, % at 10 µM. HCT116 beta-catenin knockout viability, CellTiter-Glo, 60 h; hits give low values. 1.5% of 140,000 active;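 active means viability at or under a set limit, the compound median less 4 SD, cut at about 6% in these data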
HUVEC inhibit = inhibitors of HUVEC proliferation, primary screen, cell-based, 384-well; viability, % at 10 µM (by protocol); AID 648, 2007; CellTiter-Glo luminescence, 72 h; hits give low values; 1.1% of 86,000 active;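 active means viability at or below 30%; inactive means viability above 30%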
HCT116 PTEN-null = growth suppression of PTEN-null HCT116, primary screen, cell-based, CellTiter-Glo; HCT116 PTEN-null viability, 60 h; hits give low values; viability, % at 10 µM; 1.2% of 140,000 active; AID 827, 2007;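 active means viability at or below a set limit, 4 SD under the median of all tested compounds, cut at about 3.7% in these data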;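 further: PTEN knockout HCT116 line with beta catenin targeted HCT116 as companion control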
H69AR growth 86K = proliferation blockers of H69AR lung cancer cells, primary screen, cell-based, human, 86K library; H69AR lung tumor viability, ATP luminescence, 72 h; hits give low values; viability, % at 10 µM; AID 598, 2007; 6% of 85,000 active;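 active means viability at or below 40%; inactive means viability above 40%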;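 further: multidrug resistant small cell line overexpressing MRP-1 efflux transporter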
Large screens that a line does not name were inactive. This is one part of a sample in which hits are shown more often than they occur.

CCNc1nc(N)c(C(=O)c2ccc(Cl)s2)s1	H69AR growth 86K 28.5
CCOc1ccc(OCc2ccc(C(=O)OCc3ccccn3)o2)cc1	none
CCCCCCNCc1ccc(Br)cc1	none (no result: Lung fibro prol, HUVEC inhibit, H69AR growth 86K)
COc1cccc(-n2nnnc2SCC(=O)Nc2ccc(C(C)=O)cc2)c1	none
CC(C)(C)NC(=O)c1cnn2c1NC(c1ccc(F)cc1)CC2C(F)(F)F (stereo not given)	Lung fibro prol 33
O=C(O)CC(Cc1ccccc1)c1ccc2c(c1)OCO2 (stereo not given)	none
CCN(CC)c1ccc(C2C(C(C)=O)C(=O)CC(C)(O)C2C(C)=O)cc1 (stereo not given)	none (no result: bCat KO growth, HCT116 PTEN-null)
CC(C)(C)N1CC(c2nc3ccccc3n2Cc2ccccc2)CC1=O (stereo not given)	H69AR growth 86K 38
O=C(CSc1ccc2c(c1)OCCO2)Nc1cccc(S(=O)(=O)N2CCCCC2)c1	none (no result: Lung fibro prol, HUVEC inhibit, H69AR growth 86K)
Cc1nn(C)c(C)c1NC(=O)CSc1nc(-c2ccccc2Cl)nc2c1cnn2-c1ccccc1	H69AR growth 86K 30
Cc1cc(N2CCN(C(=O)c3ccco3)CC2)n2nc(C)c(-c3ccc(Cl)cc3)c2n1	H69AR growth 86K 16 (no result: bCat KO growth, HCT116 PTEN-null)
O=C(COc1ccc(-c2nnco2)cc1)N1CCN(S(=O)(=O)c2ccc3ccccc3c2)CC1	H69AR growth 86K 36
O=c1cc(Nc2ccc3c(c2)OCCO3)[nH]c(=O)n1-c1ccc(Br)cc1	H69AR growth 86K 37
CCCCOc1nc2ccccc2nc1C(C#N)C(=O)NC1CCCCC1 (stereo not given)	none
Cc1cc(C)n(-c2nc3ccccc3c(=O)n2OCC(=O)OCc2ccccc2)n1	Lung fibro prol 27, bCat KO growth 4.7, HCT116 PTEN-null 2.8, H69AR growth 86K 9.8
CCCCNc1ncnc2c1cnn2-c1ccc(Cl)cc1	H69AR growth 86K 19
CCC(C)(C(=O)NC1CCCC1)N(C(=O)c1ccccn1)c1ccc(C)cc1 (stereo not given)	none
Cc1cc(C)c2nc(NNC(=O)c3cc(-c4cccs4)nc4ccccc34)sc2c1	none (no result: Lung fibro prol, HUVEC inhibit, H69AR growth 86K)
CCN(CC(=O)NCc1ccc(F)cc1)C(=O)COc1ccc2ccccc2c1	none (no result: Lung fibro prol, HUVEC inhibit, H69AR growth 86K)
CN(C)c1ccc(N/C=C/C(=O)c2ccco2)cc1	none
c1ccc(-n2ncc3c(NCc4ccco4)ncnc32)cc1	H69AR growth 86K 28
COc1ccc(NC(=O)/C(C#N)=C\c2cc(C)n(-c3ccc(Oc4ccc([N+](=O)[O-])cn4)cc3)c2C)cc1	H69AR growth 86K 33.1
CCN(c1cccc(C(F)(F)F)c1)S(=O)(=O)c1ccc2c(c1)CCN2C(C)=O	H69AR growth 86K 18
COc1ccc(-n2nc(C(=O)Nc3ccc(OC)c(OC)c3)c3c4ccccc4n(C)c3c2=O)cc1	bCat KO growth 3.7, HCT116 PTEN-null 3.5, H69AR growth 86K 9.2
CN1c2ccccc2C(C)(C)C12CC(CCl)=NO2 (stereo not given)	H69AR growth 86K 4.5
Cc1nn(C)c(C)c1NC(=O)CSc1nc(C2CC2)nc2c1cnn2-c1ccccc1	Lung fibro prol 43, bCat KO growth 1.3, HCT116 PTEN-null 1.2
CCN1CCN(c2cc(C)c3cc(NC(=O)c4ccc(OC)c(OC)c4)ccc3n2)CC1	Lung fibro prol 42.5, H69AR growth 86K 18.6
c1ccc(Cn2ncc3c(NCc4ccco4)ncnc32)cc1	none
CCN1CCN(c2cc(C)c3cc(NC(=O)Cc4ccccc4OC)ccc3n2)CC1	none (no result: Lung fibro prol, HUVEC inhibit, H69AR growth 86K)
CCOc1ncccc1C(=O)Nc1cccc(C(=O)Nc2cccc(S(=O)(=O)CCO)c2)c1	H69AR growth 86K 30
CCOC(=O)C1=C(N)n2c(s/c(=C\c3cccs3)c2=O)=C(C(=O)OCC)C1c1cccs1 (stereo not given)	H69AR growth 86K 29
C=CCn1c(SCC(=O)Nc2cc(C)on2)nc2sc(C)c(C)c2c1=O	H69AR growth 86K 28
CCCc1cc(=O)[nH]c(/N=C(/NC(=O)c2ccccc2)Nc2ccc3c(c2)OCCO3)n1	H69AR growth 86K 32 (no result: bCat KO growth, HCT116 PTEN-null)
CCCNC(=O)CN(C)S(=O)(=O)c1c(C)cc(C)cc1C	none
CCCNC(=O)C1CC(=O)N(c2ccc(OCC(=O)Nc3cc(C)cc(C)c3)cc2)C1 (stereo not given)	none (no result: bCat KO growth, HCT116 PTEN-null)
O=C(O)c1cn(-c2ccccc2)nc1-c1ccncc1	none
CCCC(=O)Nc1cccc(-c2nc3cc(C)c(C)cc3o2)c1	H69AR growth 86K 14

Bioassay records from PubChem.
